Source: ChEMBL document CHEMBL1149790, “Synthesis of some novel thiourea derivatives obtained from 5-[(4-aminophenoxy)methyl]-4-alkyl/aryl-2,4-dihydro-3H-1,2,4-triazole-3-thiones and evaluation as antiviral/anti-HIV and anti-tuberculosis agents” (Eur J Med Chem, 2008)
Values after ≈ are worked out from the molar mass of the structure shown.

Tested on: Vaccinia virus
Assay: Antiviral activity against Vaccinia virus in human HEL cells assessed as reduction of virus-induced cytopathogenicity
Format: functional
Conditions: Orthopoxvirus vaccinia
Summary of the method: (§1)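 Confluent cell monolayers (E6SM, HEL, HeLa or Vero, per line) inoculated with 100 CCID50 virus; 1 h adsorption, residual virus removed, then incubated with compound at 400, 200, 100 … µg/ml. Cytopathicity scored once complete in untreated virus controls; MIC = concentration inhibiting virus-induced cytopathicity.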

CNC(=S)Nc1ccc(-c2n[nH]c(=S)n2C)cc1 and CCNC(=S)Nc1ccc(-c2n[nH]c(=S)n2C)cc1 are the same in MIC: 240 µg/mL (≈ 859 µM) for the first, 240 µg/mL (≈ 818 µM) for the second.

CNC(=S)Nc1ccc(-c2n[nH]c(=S)n2-c2ccccc2)cc1 and CCNC(=S)Nc1ccc(-c2n[nH]c(=S)n2-c2ccccc2)cc1 cannot be ordered by MIC: over 80 µg/mL for the first, over 3.2 µg/mL for the second.

C=CCn1c(COc2ccc(NC(=S)NC)cc2)n[nH]c1=S and C=CCn1c(COc2ccc(NC(=S)NCC)cc2)n[nH]c1=S cannot be ordered by MIC: over 400 µg/mL for the first, over 400 µg/mL for the second.

Going from CCCCCCNC(=S)Nc1ccc(-c2n[nH]c(=S)n2CC)cc1 to CCCCCCNC(=S)Nc1ccc(-c2n[nH]c(=S)n2C)cc1, the MIC falls from over 80 µg/mL to 80 µg/mL (≈ 229 µM).

First: CCn1c(COc2ccc(N)cc2)n[nH]c1=S
Second: C=CCn1c(COc2ccc(N)cc2)n[nH]c1=S
The MIC of the first is lower: 240 µg/mL (≈ 959 µM) for the first, over 400 µg/mL for the second.

CNC(=S)Nc1ccc(-c2nnc(SCc3ccccc3)n2C)cc1 and C=CCNC(=S)Nc1ccc(-c2nnc(SCc3ccc(Cl)cc3Cl)n2C)cc1 cannot be ordered by MIC: over 16 µg/mL for the first, over 16 µg/mL for the second.

CCn1c(COc2ccc(NC(=S)Nc3ccccc3)cc2)n[nH]c1=S and C=CCn1c(COc2ccc(NC(=S)Nc3ccccc3)cc2)n[nH]c1=S cannot be ordered by MIC: over 80 µg/mL for the first, over 80 µg/mL for the second.

C=CCNC(=S)Nc1ccc(-c2n[nH]c(=S)n2-c2ccccc2)cc1 and C=CCNC(=S)Nc1ccc(OCc2n[nH]c(=S)n2-c2ccccc2)cc1 cannot be ordered by MIC: over 80 µg/mL for the first, 240 µg/mL (≈ 604 µM) for the second.

Nc1ccc(OCc2n[nH]c(=S)n2-c2ccccc2)cc1 and CNC(=S)Nc1ccc(OCc2n[nH]c(=S)n2-c2ccccc2)cc1 cannot be ordered by MIC: over 400 µg/mL for the first, over 400 µg/mL for the second.

C=CCNC(=S)Nc1ccc(-c2n[nH]c(=S)n2CCCCCC)cc1 and C=CCNC(=S)Nc1ccc(-c2n[nH]c(=S)n2CC)cc1 cannot be ordered by MIC: over 16 µg/mL for the first, 240 µg/mL (≈ 751 µM) for the second.

Nc1nc2c(ncn2COC(CO)CO)c(=O)[nH]1 [GANCICLOVIR] and Nc1nc2c(ncn2COCCO)c(=O)[nH]1 [ACYCLOVIR] cannot be ordered by MIC: over 100 µg/mL for the first, over 400 µg/mL for the second.

First: CCNC(=S)Nc1ccc(OCc2n[nH]c(=S)n2CC)cc1
Second: CCn1c(COc2ccc(NC(=S)NC)cc2)n[nH]c1=S
The MIC of the first is lower: 240 µg/mL (≈ 711 µM) for the first, over 400 µg/mL for the second.

Cn1c(-c2ccc(NC(=S)Nc3ccccc3)cc2)n[nH]c1=S and C=CCn1c(-c2ccc(NC(=S)Nc3ccccc3)cc2)n[nH]c1=S cannot be ordered by MIC: over 80 µg/mL for the first, over 16 µg/mL for the second.

CCNC(=S)Nc1ccc(OCc2n[nH]c(=S)n2-c2ccccc2)cc1 and S=C(Nc1ccccc1)Nc1ccc(OCc2n[nH]c(=S)n2-c2ccccc2)cc1 cannot be ordered by MIC: over 400 µg/mL for the first, over 80 µg/mL for the second.

S=C(Nc1ccccc1)Nc1ccc(-c2n[nH]c(=S)n2-c2ccccc2)cc1 and S=C(Nc1ccc(Cl)cc1)Nc1ccc(-c2n[nH]c(=S)n2-c2ccccc2)cc1 cannot be ordered by MIC: over 80 µg/mL for the first, over 16 µg/mL for the second.

CCNC(=S)Nc1ccc(OCc2n[nH]c(=S)n2C)cc1 and CNC(=S)Nc1ccc(OCc2n[nH]c(=S)n2C)cc1 cannot be ordered by MIC: over 400 µg/mL for the first, over 400 µg/mL for the second.

C=CCNC(=S)Nc1ccc(-c2n[nH]c(=S)n2CCc2ccccc2)cc1 and C=CCNC(=S)Nc1ccc(-c2n[nH]c(=S)n2CC=C)cc1 cannot be ordered by MIC: over 80 µg/mL for the first, over 80 µg/mL for the second.

CCCCCCNC(=S)Nc1ccc(-c2n[nH]c(=S)n2CCCCCC)cc1 and CCCCCCNC(=S)Nc1ccc(-c2n[nH]c(=S)n2-c2ccccc2)cc1 cannot be ordered by MIC: over 3.2 µg/mL for the first, over 16 µg/mL for the second.

C=CCNC(=S)Nc1ccc(OCc2n[nH]c(=S)n2CC)cc1 and C=CCNC(=S)Nc1ccc(OCc2n[nH]c(=S)n2CC=C)cc1 are the same in MIC: 240 µg/mL (≈ 687 µM) for the first, 240 µg/mL (≈ 664 µM) for the second.

Compared with NC(=O)c1ncn([C@@H]2O[C@H](CO)[C@@H](O)[C@H]2O)n1 [RIBAVIRIN], O=c1[nH]c(=O)n([C@H]2C[C@H](O)[C@@H](CO)O2)cc1/C=C/Br [BRIVUDINE] is 15-fold lower in MIC: 48 µg/mL (≈ 197 µM) for the first, 3.2 µg/mL (≈ 9.61 µM) for the second.

First: Cn1c(COc2ccc(N)cc2)n[nH]c1=S
Second: C=CCNC(=S)Nc1ccc(OCc2n[nH]c(=S)n2C)cc1
The MIC of the first is lower: 240 µg/mL (≈ 1020 µM) for the first, over 400 µg/mL for the second.

Cn1c(COc2ccc(NC(=S)Nc3ccccc3)cc2)n[nH]c1=S and C=CCNC(=S)Nc1ccc(-c2n[nH]c(=S)n2C)cc1 cannot be ordered by MIC: over 80 µg/mL for the first, 240 µg/mL (≈ 786 µM) for the second.

C=CCNC(=S)Nc1ccc(-c2nnc(SCc3ccc(Cl)cc3Cl)n2-c2ccccc2)cc1 and C=CCn1c(-c2ccc(NC(=S)NC)cc2)n[nH]c1=S cannot be ordered by MIC: over 16 µg/mL for the first, 240 µg/mL (≈ 786 µM) for the second.

Tested on: Vaccinia virus
Assay: Antiviral activity against Vaccinia virus in human E6SM cells assessed as reduction of virus-induced cytopathogenicity
Format: functional
Conditions: Orthopoxvirus vaccinia
Summary of the method: as §1

CNC(=S)Nc1ccc(-c2n[nH]c(=S)n2C)cc1 and CCNC(=S)Nc1ccc(-c2n[nH]c(=S)n2C)cc1 are the same in MIC: 240 µg/mL (≈ 859 µM) for the first, 240 µg/mL (≈ 818 µM) for the second.

CNC(=S)Nc1ccc(-c2n[nH]c(=S)n2-c2ccccc2)cc1 and CCNC(=S)Nc1ccc(-c2n[nH]c(=S)n2-c2ccccc2)cc1 cannot be ordered by MIC: over 80 µg/mL for the first, over 3.2 µg/mL for the second.

C=CCn1c(COc2ccc(NC(=S)NC)cc2)n[nH]c1=S and C=CCn1c(COc2ccc(NC(=S)NCC)cc2)n[nH]c1=S cannot be ordered by MIC: over 400 µg/mL for the first, over 400 µg/mL for the second.

First: CCCCCCNC(=S)Nc1ccc(-c2n[nH]c(=S)n2CC)cc1
Second: CCCCCCNC(=S)Nc1ccc(-c2n[nH]c(=S)n2C)cc1
The MIC of the first is higher: over 80 µg/mL for the first, 80 µg/mL (≈ 229 µM) for the second.

Compared with CCn1c(COc2ccc(N)cc2)n[nH]c1=S, C=CCn1c(COc2ccc(N)cc2)n[nH]c1=S is higher in MIC: 240 µg/mL (≈ 959 µM) for the first, over 400 µg/mL for the second.

CNC(=S)Nc1ccc(-c2nnc(SCc3ccccc3)n2C)cc1 and C=CCNC(=S)Nc1ccc(-c2nnc(SCc3ccc(Cl)cc3Cl)n2C)cc1 cannot be ordered by MIC: over 16 µg/mL for the first, over 16 µg/mL for the second.

CCn1c(COc2ccc(NC(=S)Nc3ccccc3)cc2)n[nH]c1=S and C=CCn1c(COc2ccc(NC(=S)Nc3ccccc3)cc2)n[nH]c1=S cannot be ordered by MIC: over 80 µg/mL for the first, over 80 µg/mL for the second.

C=CCNC(=S)Nc1ccc(-c2n[nH]c(=S)n2-c2ccccc2)cc1 and C=CCNC(=S)Nc1ccc(OCc2n[nH]c(=S)n2-c2ccccc2)cc1 cannot be ordered by MIC: over 80 µg/mL for the first, 240 µg/mL (≈ 604 µM) for the second.

Nc1ccc(OCc2n[nH]c(=S)n2-c2ccccc2)cc1 and CNC(=S)Nc1ccc(OCc2n[nH]c(=S)n2-c2ccccc2)cc1 cannot be ordered by MIC: over 400 µg/mL for the first, over 400 µg/mL for the second.

C=CCNC(=S)Nc1ccc(-c2n[nH]c(=S)n2CCCCCC)cc1 and C=CCNC(=S)Nc1ccc(-c2n[nH]c(=S)n2CC)cc1 cannot be ordered by MIC: over 16 µg/mL for the first, 240 µg/mL (≈ 751 µM) for the second.

Nc1nc2c(ncn2COC(CO)CO)c(=O)[nH]1 [GANCICLOVIR] and Nc1nc2c(ncn2COCCO)c(=O)[nH]1 [ACYCLOVIR] cannot be ordered by MIC: over 100 µg/mL for the first, over 400 µg/mL for the second.

First: CCNC(=S)Nc1ccc(OCc2n[nH]c(=S)n2CC)cc1
Second: CCn1c(COc2ccc(NC(=S)NC)cc2)n[nH]c1=S
The MIC of the first is lower: 240 µg/mL (≈ 711 µM) for the first, over 400 µg/mL for the second.

Cn1c(-c2ccc(NC(=S)Nc3ccccc3)cc2)n[nH]c1=S and C=CCn1c(-c2ccc(NC(=S)Nc3ccccc3)cc2)n[nH]c1=S cannot be ordered by MIC: over 80 µg/mL for the first, over 16 µg/mL for the second.

CCNC(=S)Nc1ccc(OCc2n[nH]c(=S)n2-c2ccccc2)cc1 and S=C(Nc1ccccc1)Nc1ccc(OCc2n[nH]c(=S)n2-c2ccccc2)cc1 cannot be ordered by MIC: over 400 µg/mL for the first, over 80 µg/mL for the second.

S=C(Nc1ccccc1)Nc1ccc(-c2n[nH]c(=S)n2-c2ccccc2)cc1 and S=C(Nc1ccc(Cl)cc1)Nc1ccc(-c2n[nH]c(=S)n2-c2ccccc2)cc1 cannot be ordered by MIC: over 80 µg/mL for the first, over 16 µg/mL for the second.

CCNC(=S)Nc1ccc(OCc2n[nH]c(=S)n2C)cc1 and CNC(=S)Nc1ccc(OCc2n[nH]c(=S)n2C)cc1 cannot be ordered by MIC: over 400 µg/mL for the first, over 400 µg/mL for the second.

C=CCNC(=S)Nc1ccc(-c2n[nH]c(=S)n2CCc2ccccc2)cc1 and C=CCNC(=S)Nc1ccc(-c2n[nH]c(=S)n2CC=C)cc1 cannot be ordered by MIC: over 80 µg/mL for the first, over 400 µg/mL for the second.

CCCCCCNC(=S)Nc1ccc(-c2n[nH]c(=S)n2CCCCCC)cc1 and CCCCCCNC(=S)Nc1ccc(-c2n[nH]c(=S)n2-c2ccccc2)cc1 cannot be ordered by MIC: over 3.2 µg/mL for the first, over 16 µg/mL for the second.

C=CCNC(=S)Nc1ccc(OCc2n[nH]c(=S)n2CC)cc1 and C=CCNC(=S)Nc1ccc(OCc2n[nH]c(=S)n2CC=C)cc1 are the same in MIC: 240 µg/mL (≈ 687 µM) for the first, 240 µg/mL (≈ 664 µM) for the second.

First: NC(=O)c1ncn([C@@H]2O[C@H](CO)[C@@H](O)[C@H]2O)n1 [RIBAVIRIN]
Second: O=c1[nH]c(=O)n([C@H]2C[C@H](O)[C@@H](CO)O2)cc1/C=C/Br [BRIVUDINE]
The MIC of the first is 15-fold higher: 48 µg/mL (≈ 197 µM) for the first, 3.2 µg/mL (≈ 9.61 µM) for the second.

Going from Cn1c(COc2ccc(N)cc2)n[nH]c1=S to C=CCNC(=S)Nc1ccc(OCc2n[nH]c(=S)n2C)cc1, the MIC rises from 240 µg/mL (≈ 1020 µM) to over 400 µg/mL.

Cn1c(COc2ccc(NC(=S)Nc3ccccc3)cc2)n[nH]c1=S and C=CCNC(=S)Nc1ccc(-c2n[nH]c(=S)n2C)cc1 cannot be ordered by MIC: over 80 µg/mL for the first, 240 µg/mL (≈ 786 µM) for the second.

C=CCNC(=S)Nc1ccc(-c2nnc(SCc3ccc(Cl)cc3Cl)n2-c2ccccc2)cc1 and C=CCn1c(-c2ccc(NC(=S)NC)cc2)n[nH]c1=S cannot be ordered by MIC: over 16 µg/mL for the first, 240 µg/mL (≈ 786 µM) for the second.
